Assay results: PMC7132385 (Antiviral Research, 2007)
Converted amounts (≈) assume the structure as drawn. Where two headings read alike, the source gives them in different places.

B1: Urtica dioica agglutinin (protein, UniProt P11218 24-372, looked up)
Lectin/endochitinase 1: QRCGSQGGGGTCPALWCCSIWGWCGDSEPYCGRTCENKCWSGERSDHRCGAAVGNPPCGQDRCCSVHGWCGGGNDYCSGSKCQYRCSSSVRGPRVALSGNSTANSIGNVVVTEPLFDQMFSHRKDCPSQGFYSYHSFLVAAESFPAFGTIGDVATRKREVAAFLAHISQATSGERSDVENPHAWGLCHINTTTVTENDFCTSSDWPCAAGKKYSPRGPIQLTHNFNYGLAGQAIGEDLIQNPDLVEKDPIISFKTALWFWMSQHDNKPSCHDIVLNANSAANRIPNKGVIGNIISRAFGHDDFAVRSSSIGFYKRYCDMLGVSYGHDLKYWFDNTPSSEFQRIQMRVAA
B2: cyanovirin-N (protein, UniProt P81180 1-101, looked up)
Cyanovirin-N: LGKFSQTCYNSAIQGSVLTSTCERTNGGYNTSSIDLNSVIENVDGSLKWQPSNFIETCRNTQLAGSSELAAECKTRAQQFVSTKINLDDHIANIDGTLKYE

Key:
[1] = Maximum solubility of the compound; assay type: physicochemical
[2] = tested on: ST cells; test: Cytotoxicity MTT assay, ST cells; assay type: cell-based, porcine; details: read-out: CC50 (50% cytotoxicity), ST, 3 days, ± S.D.
Outline: (§1)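 Cells grown in DMEM with 10% FBS and antibiotics were kept with a range of test compound concentrations for 3 days at 37 °C, 5% CO2. MTT was added to 0.5 mg/ml final for 2 h at 37 °C. Medium was removed and cells were lysed in DMSO (10 min, room temperature, rocking). OD was read at 570 nm. CC50 is the concentration lowering viability of 50% of cells, ± S.D.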

[3] = Cytotoxicity MTT assay, Vero cells; assay type: cell-based, simian; details: monkey (simian), Vero cells
Outline: as §1

[4] = tested on: FIPV Black TN406HP (serotype I); test: Immunoperoxidase; assay type: cell-based, feline coronavirus; details: read-out: EC50 (50% inhibition of virus infection), FIPV Black TN406HP (serotype I)
Outline: (§2)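 FCWF monolayers were given virus (MOI 0.5) that had been preincubated 1 h at 37 °C with test compound, for 1 h after a PBS-DEAE wash, then washed and given compound at the same concentrations. Cells were fixed in 4% formaldehyde for 15 min at 6 h post-infection (16 h for serotype I strain), permeabilised with 70% ethanol, and stained with cat FIP ascitic fluid plus HRP goat anti-cat. EC50 is 50% fewer microscopically counted infected foci than mock-treated cells.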

[5] = tested on: porcine alveolar macrophages (PAMs); test: Cytotoxicity by EMA staining, PAMs; assay type: cell-based; details: read-out: CC50 (50% cytotoxicity), PAMs, 24 h, ± S.D.
[6] = tested on: FIPV-Δ3abcFL (serotype II); test: Immunoperoxidase; assay type: cell-based, feline coronavirus; details: read-out: EC50 (50% inhibition of virus infection), FIPV-Δ3abcFL (serotype II)
Outline: as §2

[7] = Cytotoxicity MTT assay, FCWF cells; assay type: cell-based, feline; details: cat, FCWF cells
Outline: as §1

[8] = Cytotoxicity MTT assay, LR7 cells; assay type: cell-based, mouse; details: mouse
Outline: as §1

[9] = tested on: MHV-EFLM; test: Immunoperoxidase; assay type: cell-based, mouse hepatitis virus; details: read-out: EC50 (50% inhibition of virus infection), MHV-EFLM
Outline: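 Murine LR7 fibroblasts expressing the MHV receptor were infected at MOI 0.5 with virus preincubated 1 h at 37 °C with test compound. After 1 h the inoculum was removed, cells were washed, and compound was re-added at the same concentrations. At 6 h cells were fixed in 4% formaldehyde and permeabilised with 70% ethanol. Immunoperoxidase staining used rabbit anti-MHV polyclonal plus HRP swine anti-rabbit. EC50 is the concentration lowering light-microscope infected-cell counts by 50% versus mock.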

[10] = Cytotoxicity MTT assay, Ederm cells; assay type: cell-based, equine; details: horse, equine dermis (Ederm) cells
Outline: as §1

[11] = tested on: Berne virus torovirus; test: Colorimetric MTT antiviral assay, Berne virus; assay type: cell-based, equine torovirus; details: read-out: EC50 (50% inhibition of virus infection), Berne virus torovirus
Outline: (§3)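 100 TCID50 of virus was preincubated with graded test compound for 1 h at 37 °C, 5% CO2, added to PBS-DEAE-washed cells for 1 h, then removed, and compound was re-added at the same concentrations in DMEM with 5% FBS. MTT (0.5 mg/ml final) was added for 2 h at day 2 (FCoV 79-1683, FIPV 79-1146) or day 3 (others), then DMSO lysis and OD570. EC50 is 50% protection from CPE.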

[12] = tested on: FCoV 79-1683 (serotype II); test: Immunoperoxidase; assay type: cell-based, feline coronavirus; details: read-out: EC50 (50% inhibition of virus infection), FCoV 79-1683 (serotype II)
Outline: as §2

[13] = tested on: Equine arteritis virus; test: Colorimetric MTT antiviral assay, equine arteritis virus; assay type: cell-based; details: read-out: EC50 (50% inhibition of virus infection), Equine arteritis virus
Outline: as §3

[14] = tested on: IBV Beaudette; test: Colorimetric MTT antiviral assay, IBV Beaudette; assay type: cell-based, infectious bronchitis virus; details: read-out: EC50 (50% inhibition of virus infection), IBV Beaudette
Outline: as §3

[15] = tested on: FIPV Black TN406HP (serotype I); test: Colorimetric MTT antiviral assay, FIPV Black TN406HP; assay type: cell-based, feline coronavirus; details: read-out: EC50 (50% inhibition of virus infection), FIPV Black TN406HP (serotype I), FCWF cells, 100 TCID50, 3 days, ± S.D.
Outline: as §3

[16] = tested on: FIPV 79-1146 (serotype II); test: Colorimetric MTT antiviral assay, FIPV 79-1146; assay type: cell-based, feline coronavirus; details: read-out: EC50 (50% inhibition of virus infection), FIPV 79-1146 (serotype II), FCWF cells, 100 TCID50, 2 days, ± S.D.
Outline: as §3

[17] = tested on: Vero cells; test: Cytotoxicity MTT assay, Vero cells; assay type: cell-based, simian; details: read-out: CC50 (50% cytotoxicity), Vero; MTT assay, 3 days; ± S.D.
Outline: as §1

[18] = tested on: TGEV Purdue; test: Colorimetric MTT antiviral assay, TGEV Purdue; assay type: cell-based, transmissible gastroenteritis virus; details: read-out: EC50 (50% inhibition of virus infection), TGEV Purdue, ST cells, 100 TCID50, 3 days, ± S.D.
Outline: as §3

[19] = tested on: PRRSV Lelystad virus; test: Immunoperoxidase; assay type: cell-based, porcine reproductive and respiratory syndrome virus; details: IPOX assay; for PRRSV Lelystad virus infection of PAMs reduced to: at 2 μM; for EC50: read-out: EC50 (50% inhibition of virus infection), PRRSV Lelystad virus, PAMs, MOI 1, 10 h post-infection, ± S.D.
Outline: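 Primary porcine alveolar macrophages were kept in EMEM with 10% FBS at 37 °C, 5% CO2. Virus at MOI 1 was preincubated 1 h at 37 °C with test compound, then added to cells for 1 h. Cells were washed with FBS-free medium and fixed in −20 °C methanol at 10 h post-infection. Peroxidase was blocked with azide/H2O2. Staining used anti-nucleocapsid MAb P3/27 with HRP anti-mouse. Infected cells were counted by light microscopy against mock-treated cells.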

[20] = tested on: FCWF cells; test: Cytotoxicity MTT assay, FCWF cells; assay type: cell-based, feline; details: read-out: CC50 (50% cytotoxicity), FCWF; MTT assay, 3 days; ± S.D.
Outline: as §1

[21] = tested on: LR7 cells; test: Cytotoxicity MTT assay, LR7 cells; assay type: cell-based, mouse; details: read-out: CC50 (50% cytotoxicity), LR7; MTT assay, 3 days; ± S.D.
Outline: as §1

[22] = tested on: FCoV 79-1683 (serotype II); test: Colorimetric MTT antiviral assay, FCoV 79-1683; assay type: cell-based, feline coronavirus; details: read-out: EC50 (50% inhibition of virus infection), FCoV 79-1683 (serotype II), FCWF cells, 100 TCID50, 2 days, ± S.D.
Outline: as §3

[23] = tested on: equine dermis (Ederm) cells; test: Cytotoxicity MTT assay, Ederm cells; assay type: cell-based; details: read-out: CC50 (50% cytotoxicity), Ederm; MTT assay, 3 days; ± S.D.
Outline: as §1

[24] = tested on: retroviruses; details: read-out: EC50 against retroviruses; earlier studies; ref Balzarini et al., 1992; cited from earlier work
[25] = IPOX assay, FCWF cells, MOI 0.5, 16 h post-infection, ± S.D.
[26] = IPOX assay, FCWF cells, MOI 0.5, 6 h post-infection, ± S.D.
[27] = IPOX assay, LR7 cells, MOI 0.5, 6 h post-infection, ± S.D.
[28] = MTT assay, Ederm cells, 100 TCID50, 3 days, ± S.D.
[29] = MTT assay, Vero cells, 100 TCID50, 3 days, ± S.D.

| Molecule | CC50 [2] | CC50 [5] | EC50 [15] | EC50 [16] | CC50 [17] | EC50 [18] | EC50 [4, 25] | EC50 [6, 26] | PRRSV Lelystad virus infection of PAMs reduced to [19] | EC50 [19] | CC50 [20] | CC50 [21] | EC50 [22] | EC50 [9, 27] | CC50 [23] | EC50 [11, 28] | EC50 [12, 26] | EC50 [13, 28] | EC50 [14, 29] | other results |
| --- | --- | --- | --- | --- | --- | --- | --- | --- | --- | --- | --- | --- | --- | --- | --- | --- | --- | --- | --- | --- |
| CN[C@@H]1[C@H](O[C@@H]2OC[C@@H](O)[C@H](O)[C@H]2O)[C@@H](O)[C@H](O[C@H]2c3cc(C)c(C(=O)N[C@H](C)C(=O)O)c(O)c3-c3c(cc4c(c3O)C(=O)c3cc(OC)cc(O)c3C4=O)[C@@H]2O)O[C@@H]1C [PRM-A, pradimicin-A, reference compound] | 121000 ± 27600 nM | 18100 ± 6400 nM | – | – | – | – | – | – | – | – | – | – | – | – | – | – | – | – | – | solubility [1]: 120 µM (≈ 101 µg/mL); CC50 at 3 days [3]: 120000 ± 32400 nM; EC50 ([4]; Alphacoronavirus 1, 16 h): 7800 ± 2000 nM; EC50 ([6]; Alphacoronavirus 1, 6 h): > 120000 nM; CC50 at 3 days [7]: > 120000 nM; CC50 at 3 days [8]: > 120000 nM; EC50 ([9]; Murine coronavirus, LR7, 6 h): 10700 ± 5800 nM; CC50 at 3 days [10]: > 120000 nM; EC50 ([11]; Equine torovirus, 72 h): 31000 ± 24000 nM; EC50 ([12]; Alphacoronavirus 1, 6 h): > 120000 nM; EC50 ([13]; Equine arteritis virus, 72 h): > 120000 nM; EC50 ([14]; Avian coronavirus, Vero, 72 h): 2900 ± 2000 nM |
| Galanthus nivalis agglutinin [GNA] | > 2000 nM | > 2000 nM | 8 ± 5 nM | 130 ± 2 nM | > 2000 nM | 4 ± 0.8 nM | 12 ± 6 nM | 70 ± 40 nM | 40% | > 2000 nM | > 2000 nM | > 2000 nM | 430 ± 300 nM | 40 ± 20 nM | > 2000 nM | 120 ± 90 nM | 200 ± 60 nM | 180 ± 70 nM | 0.2 ± 0.2 nM | – |
| Cymbidium sp. agglutinin [CA] | – | – | 130 ± 2 nM | 290 ± 110 nM | – | – | – | – | – | – | 3300 ± 800 nM | > 4000 nM | – | – | – | – | – | – | – | EC50 [24]: 3 nM |
| Hippeastrum hybrid agglutinin [HHA] | > 2000 nM | > 2000 nM | 7 ± 3 nM | 100 ± 2 nM | > 2000 nM | – | 4 ± 2 nM | 30 ± 20 nM | 40% | > 2000 nM | > 2000 nM | > 2000 nM | 110 ± 30 nM | 70 ± 20 nM | 1900 ± 300 nM | 70 ± 70 nM | 60 ± 20 nM | 130 ± 40 nM | 0.2 ± 0.2 nM | – |
| B1 | 6100 ± 1000 nM | > 12000 nM | 23 ± 12 nM | 240 ± 140 nM | 3400 ± 1300 nM | 80 ± 70 nM | 20 ± 10 nM | 140 ± 50 nM | – | 4800 ± 3200 nM | 2200 ± 300 nM | 9900 ± 4800 nM | 110 ± 30 nM | 530 ± 20 nM | 9500 ± 3100 nM | 250 ± 200 nM | 170 ± 100 nM | 390 ± 10 nM | 50 ± 50 nM | – |
| B2 | – | – | – | – | – | – | – | – | – | – | 1400 ± 500 nM | > 2000 nM | – | – | – | – | – | – | – | – |
